Active and inactive are the calls of the source. The rule behind the calls is not given here.
Key:
[1] = target: T1, Uracil nucleotide/cysteinyl leukotriene receptor (Homo sapiens, UniProt Q13304); experiment: Agonist activity at human GPR17 expressed in human 1321N1 cells assessed as induction of calcium mobilization after 1 hr by Oregon Green BAPTA-1/AM dye-based fluorescence assay; assay type: functional, cell-based
Summary of the method: (§1)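 Stably transfected 1321N1 astrocytoma cells were trypsin/EDTA-harvested, held 45 min at 37°C, then loaded 1 h at 25°C in KRH buffer pH 7.4 with 3 µM Oregon Green BAPTA-1/AM and 1% Pluronic F127, washed, and plated at ~16,000 cells/well. Fluorescence was read at 520 nm for 30 s after compound injection. Efficacy was expressed relative to the maximum given by 10 µM MDL 29,951. EC50 came from concentration-response curves, run for compounds exceeding 50% stimulation at 10 µM. At least three independent experiments, each in duplicate.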

[2] = target: T1, Uracil nucleotide/cysteinyl leukotriene receptor; experiment: Agonist activity at human GPR17 expressed in human 1321N1 cells assessed as induction of calcium mobilization after 1 hr by Oregon Green BAPTA-1/AM dye-based fluorescence assay relative to MDL 29,951; assay type: functional, cell-based; summary of the method: as §1
[3] = target: T1, Uracil nucleotide/cysteinyl leukotriene receptor; experiment: Agonist activity at human GPR17 expressed in human 1321N1 cells assessed as induction of calcium mobilization at >30 uM after 1 hr by Oregon Green BAPTA-1/AM dye-based fluorescence assay relative to control; assay type: functional, cell-based
[4] = target: P2Y purinoceptor 12 (Homo sapiens) (UniProt Q9H244); experiment: Agonist activity at human P2Y12 receptor transfected in CHO cells assessed as induction of beta-arrestin translocation; assay type: functional, cell-based
Summary of the method: (§2)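 β-Arrestin translocation assays were run in CHO cells stably transfected with human P2Y12 or P2Y14 receptors.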

[5] = target: P2Y purinoceptor 6 (Homo sapiens) (UniProt Q15077); experiment: Agonist activity at human P2Y6 receptor transfected in human 1321N1 cells assessed as induction of calcium mobilization after 30 mins in presence of UDP by fluo-4 dye based assay; assay type: functional, cell-based
Summary of the method: (§3)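 Calcium mobilization was measured in 1321N1 astrocytoma cells stably transfected with human P2Y1, P2Y2, P2Y4 or P2Y6 receptors, read on a Flexstation III microplate reader.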

[6] = target: T2, P2Y purinoceptor 14 (Homo sapiens) (UniProt Q15391); experiment: Agonist activity at human P2Y14 receptor transfected in CHO cells assessed as induction of beta-arrestin translocation; assay type: functional, cell-based; summary of the method: as §2
T2 sequence (whole entry): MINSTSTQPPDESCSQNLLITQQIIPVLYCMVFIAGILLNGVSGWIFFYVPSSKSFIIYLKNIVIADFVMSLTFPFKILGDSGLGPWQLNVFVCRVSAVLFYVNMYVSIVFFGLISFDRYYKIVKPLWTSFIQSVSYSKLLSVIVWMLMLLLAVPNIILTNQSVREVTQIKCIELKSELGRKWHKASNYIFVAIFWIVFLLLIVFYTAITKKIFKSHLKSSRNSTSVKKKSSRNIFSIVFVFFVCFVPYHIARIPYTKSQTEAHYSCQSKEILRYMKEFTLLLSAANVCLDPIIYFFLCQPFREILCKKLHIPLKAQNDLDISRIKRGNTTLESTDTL

P2Y purinoceptor 2 = P2Y purinoceptor 2 (Homo sapiens, UniProt P41231); experiment: Agonist activity at human P2Y2 receptor transfected in human 1321N1 cells assessed as induction of calcium mobilization after 30 mins in presence of UTP by fluo-4 dye based assay; assay type: functional, cell-based; summary of the method: as §3
[7] = target: P2Y purinoceptor 4 (Homo sapiens) (UniProt P51582); experiment: Agonist activity at human P2Y4 receptor transfected in human 1321N1 cells assessed as induction of calcium mobilization after 30 mins in presence of UTP by fluo-4 dye based assay; assay type: functional, cell-based; summary of the method: as §3
[8] = target: P2Y purinoceptor 1 (Homo sapiens) (UniProt P47900); experiment: Agonist activity at human P2Y1 receptor transfected in human 1321N1 cells assessed as induction of calcium mobilization after 30 mins in presence of ADP by fluo-4 dye based assay; assay type: functional, cell-based; summary of the method: as §3
[9] = target: T1, Uracil nucleotide/cysteinyl leukotriene receptor; experiment: Agonist activity at human GPR17 expressed in human 1321N1 cells assessed as induction of calcium mobilization at >100 uM after 1 hr by Oregon Green BAPTA-1/AM dye-based fluorescence assay relative to control; assay type: functional, cell-based
[10] = target: T1, Uracil nucleotide/cysteinyl leukotriene receptor; experiment: Antagonist activity at human GPR17 expressed in human 1321N1 cells assessed as inhibition of MDL 29,951-induced calcium mobilization after 1 hr by Oregon Green BAPTA-1/AM dye-based fluorescence assay; assay type: functional, cell-based
Summary of the method: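 Oregon Green BAPTA-1/AM calcium assay in hGPR17-1321N1 cells (1 h dye loading at 25°C in KRH buffer pH 7.4). Full inhibition curves were run for potent antagonists. Fluorescence was read at 520 nm.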

[11] = target: T1, Uracil nucleotide/cysteinyl leukotriene receptor; experiment: Agonist activity at human GPR17 expressed in human 1321N1 cells assessed as induction of calcium mobilization at >10 uM after 1 hr by Oregon Green BAPTA-1/AM dye-based fluorescence assay relative to control; assay type: functional, cell-based
[12] = target: T1, Uracil nucleotide/cysteinyl leukotriene receptor; experiment: Antagonist activity at human GPR17 expressed in human 1321N1 cells assessed as inhibition of MDL 29,951-induced calcium mobilization at 30 uM after 1 hr by Oregon Green BAPTA-1/AM dye-based fluorescence assay relative to control
[13] = target: Uracil nucleotide/cysteinyl leukotriene receptor (Mus musculus, UniProt Q6NS65); experiment: Agonist activity at mouse GPR17 expressed in HEK293 cells assessed as induction of intracellular calcium mobilization by calcium 5-dye based assay; assay type: functional, cell-based
Summary of the method: (§4)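 HEK293 cells expressing rat or mouse GPR17 were seeded at 60,000 cells/well on poly-D-lysine plates and loaded 40 min with Calcium 5 indicator dye. Calcium signals were read on a plate reader. EC50 was obtained by nonlinear regression of concentration-response data. Means ± SEM from 3 independent experiments.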

[14] = Selectivity ratio of EC50 for mouse GPR17 expressed in HEK293 cells to EC50 for human GPR17 expressed in human 1321N1 cells; assay type: cell-based
[15] = Selectivity ratio of EC50 for rat GPR17 expressed in HEK293 cells to EC50 for human GPR17 expressed in human 1321N1 cells; assay type: cell-based
[16] = target: Uracil nucleotide/cysteinyl leukotriene receptor (Rattus norvegicus, UniProt Q09QM4); experiment: Agonist activity at rat GPR17 expressed in HEK293 cells assessed as induction of intracellular calcium mobilization by calcium 5-dye based assay; assay type: functional, cell-based; summary of the method: as §4
[17] = target: T1, Uracil nucleotide/cysteinyl leukotriene receptor; experiment: Displacement of [3H]PSB-12150 from human GPR17 expressed in CHO cell membranes after 60 mins by liquid scintillation counting
Summary of the method: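 Membranes from CHO cells stably expressing human GPR17 were incubated 60 min at 25°C with 25 nM [3H]PSB-12150 (17 Ci/mmol), 10 mM MgCl2 and increasing test compound concentrations. Bound radioligand was separated by GF/B filtration and counted by liquid scintillation. Nonspecific binding was defined with 100 µM unlabeled PSB-12150. Ki came from the Cheng-Prusoff equation with KD 1190 nM. Three independent experiments in duplicate.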

P2Y purinoceptor 4 (Homo sapiens), sequence (P51582 whole entry): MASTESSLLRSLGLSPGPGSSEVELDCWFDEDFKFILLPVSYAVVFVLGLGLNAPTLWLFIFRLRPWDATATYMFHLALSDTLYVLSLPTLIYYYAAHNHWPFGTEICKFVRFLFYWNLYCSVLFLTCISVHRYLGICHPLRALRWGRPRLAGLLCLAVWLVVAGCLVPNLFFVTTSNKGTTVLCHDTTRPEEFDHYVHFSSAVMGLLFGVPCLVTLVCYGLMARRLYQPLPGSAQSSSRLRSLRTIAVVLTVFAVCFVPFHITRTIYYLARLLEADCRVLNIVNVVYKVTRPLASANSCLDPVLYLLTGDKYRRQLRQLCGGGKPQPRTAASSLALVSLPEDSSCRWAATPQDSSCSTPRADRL
P2Y purinoceptor 1 (Homo sapiens), sequence (P47900 whole entry): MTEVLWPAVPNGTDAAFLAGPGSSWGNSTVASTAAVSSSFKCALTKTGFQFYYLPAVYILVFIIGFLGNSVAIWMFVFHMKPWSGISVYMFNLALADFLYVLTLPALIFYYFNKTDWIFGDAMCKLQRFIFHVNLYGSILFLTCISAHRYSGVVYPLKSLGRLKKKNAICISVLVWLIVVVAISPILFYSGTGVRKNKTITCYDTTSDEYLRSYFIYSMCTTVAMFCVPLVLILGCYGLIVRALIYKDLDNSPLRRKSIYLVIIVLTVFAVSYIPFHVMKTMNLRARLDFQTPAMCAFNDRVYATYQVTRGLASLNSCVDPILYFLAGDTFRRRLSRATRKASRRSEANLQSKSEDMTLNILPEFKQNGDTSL
T1 sequence (Q13304 whole entry): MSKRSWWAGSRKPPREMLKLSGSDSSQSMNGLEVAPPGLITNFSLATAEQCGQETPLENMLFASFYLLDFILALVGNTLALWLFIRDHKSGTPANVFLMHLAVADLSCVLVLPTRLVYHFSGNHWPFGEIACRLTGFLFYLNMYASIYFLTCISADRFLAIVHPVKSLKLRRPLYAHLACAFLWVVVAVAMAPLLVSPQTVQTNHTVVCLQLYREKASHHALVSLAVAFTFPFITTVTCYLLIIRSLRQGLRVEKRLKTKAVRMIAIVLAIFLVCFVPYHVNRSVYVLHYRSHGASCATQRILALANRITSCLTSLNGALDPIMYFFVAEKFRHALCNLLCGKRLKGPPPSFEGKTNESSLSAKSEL
P2Y purinoceptor 2, sequence (P41231 whole entry): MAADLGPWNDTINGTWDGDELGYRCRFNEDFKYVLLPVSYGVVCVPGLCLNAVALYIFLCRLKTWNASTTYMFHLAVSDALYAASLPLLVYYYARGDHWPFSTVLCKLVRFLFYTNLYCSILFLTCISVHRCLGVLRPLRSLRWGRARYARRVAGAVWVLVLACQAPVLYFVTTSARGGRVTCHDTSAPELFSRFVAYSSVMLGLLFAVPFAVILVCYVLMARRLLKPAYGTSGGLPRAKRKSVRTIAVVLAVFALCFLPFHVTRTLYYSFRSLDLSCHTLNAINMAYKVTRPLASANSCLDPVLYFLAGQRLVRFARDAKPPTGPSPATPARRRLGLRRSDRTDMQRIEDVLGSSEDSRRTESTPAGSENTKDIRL
P2Y purinoceptor 12 (Homo sapiens), sequence (Q9H244 whole entry): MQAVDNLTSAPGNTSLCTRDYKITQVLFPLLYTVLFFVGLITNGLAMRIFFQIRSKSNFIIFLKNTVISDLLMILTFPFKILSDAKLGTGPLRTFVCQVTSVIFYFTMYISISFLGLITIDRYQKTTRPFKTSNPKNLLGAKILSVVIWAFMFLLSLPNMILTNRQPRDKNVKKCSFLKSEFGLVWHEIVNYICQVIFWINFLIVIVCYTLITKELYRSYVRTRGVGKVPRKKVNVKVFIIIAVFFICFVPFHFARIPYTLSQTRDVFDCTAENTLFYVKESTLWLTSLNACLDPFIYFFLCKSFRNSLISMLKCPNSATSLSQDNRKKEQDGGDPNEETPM
P2Y purinoceptor 6 (Homo sapiens), sequence (Q15077 whole entry): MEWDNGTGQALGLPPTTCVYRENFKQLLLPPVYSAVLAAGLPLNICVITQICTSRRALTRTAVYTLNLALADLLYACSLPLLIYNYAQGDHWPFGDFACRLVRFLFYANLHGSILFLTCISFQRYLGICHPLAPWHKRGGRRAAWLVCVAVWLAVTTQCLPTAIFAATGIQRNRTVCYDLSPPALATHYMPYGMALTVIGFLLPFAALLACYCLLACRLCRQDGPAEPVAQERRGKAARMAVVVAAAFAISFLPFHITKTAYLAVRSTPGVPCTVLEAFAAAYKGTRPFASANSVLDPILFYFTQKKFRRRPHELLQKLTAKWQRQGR
Uracil nucleotide/cysteinyl leukotriene receptor (Rattus norvegicus, UniProt Q09QM4), sequence (Q09QM4 whole entry): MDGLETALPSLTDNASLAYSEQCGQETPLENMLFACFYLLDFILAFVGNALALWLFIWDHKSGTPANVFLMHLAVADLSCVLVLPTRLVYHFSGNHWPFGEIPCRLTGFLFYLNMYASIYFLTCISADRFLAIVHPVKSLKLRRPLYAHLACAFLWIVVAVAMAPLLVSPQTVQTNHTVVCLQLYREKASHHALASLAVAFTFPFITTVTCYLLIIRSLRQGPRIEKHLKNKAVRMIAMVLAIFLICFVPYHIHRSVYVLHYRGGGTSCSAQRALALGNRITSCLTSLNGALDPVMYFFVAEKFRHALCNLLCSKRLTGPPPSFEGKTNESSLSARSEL
Uracil nucleotide/cysteinyl leukotriene receptor (Mus musculus, UniProt Q6NS65), sequence (Q6NS65 whole entry): as the sequence (Q09QM4 whole entry) above, with D2N, T6A, A15S, S270A counted along it

Structure (SMILES) | EC50 [1] [µM] | Emax [2] [%] | Activity [3] [%] | further results
O=C(O)CCc1c(C(=O)O)[nH]c2cc(-c3cccs3)ccc12 | 9.55 | 87 |  | 
O=C(O)CCc1c(C(=O)O)[nH]c2cc(Cc3ccccc3)ccc12 | 4.98 | 80 |  | 
O=C(O)CCc1c(C(=O)O)[nH]c2c(F)c(Br)ccc12 | 4.83 | 98 |  | 
CC(C)c1ccc2[nH]c(C(=O)O)c(CCC(=O)O)c2c1 | > 30 |  | 6 | 
O=C(O)CCc1c(C(=O)O)[nH]c2cc(Br)cc(F)c12 | 0.0279 | 102 |  | Activity [4]: inactive; Activity [5]: inactive; Activity [6]: inactive; Activity (P2Y purinoceptor 2): inactive; Activity [7]: inactive; Activity [8]: inactive
COc1cccc2[nH]c(C(=O)O)c(CCC(=O)O)c12 | > 100 |  |  | Activity [9]: 4%
O=C(O)CCCc1c(C(=O)O)[nH]c2cc(Cl)cc(Cl)c12 | > 30 |  | 1 | 
COc1ccc2c(CCC(=O)O)c(C(=O)O)[nH]c2c1 | > 100 |  |  | Activity [9]: 35%; IC50 [10]: 8.4 µM
O=C(O)CCc1c(C(=O)O)[nH]c2c(F)c(-c3cccs3)ccc12 | > 100 |  |  | Activity [9]: 21%
O=C(O)CCc1c(C(=O)O)[nH]c2c(Cl)c(Cl)ccc12 | > 100 |  |  | Activity [9]: 5%
CCCCCCCCOc1cc(Cl)cc2[nH]c(C(=O)O)c(CCC(=O)O)c12 | > 10 |  |  | Activity [11]: 25%
O=C(O)CCc1c(C(=O)O)[nH]c2cc(Oc3ccccc3)ccc12 | 0.27 | 100 |  | 
O=C(O)CCc1c(C(=O)O)[nH]c2cc(I)cc(F)c12 | 0.0321 | 122 |  | Activity [4]: inactive; Activity [5]: inactive; Activity [6]: inactive; Activity (P2Y purinoceptor 2): inactive; Activity [7]: inactive; Activity [8]: inactive
O=C(O)CCc1c(C(=O)O)[nH]c2cc(-c3ccc(F)cc3)ccc12 | 4.02 | 48 |  | 
CCCCCOc1cc(Cl)c2c(CCC(=O)O)c(C(=O)O)[nH]c2c1 | 0.103 | 98 |  | 
O=C(O)CCc1c(C(=O)O)[nH]c2cccc(-c3ccccc3)c12 | > 100 |  |  | Activity [9]: 3%
O=C(O)CCc1c(C(=O)O)[nH]c2c(F)c(-c3ccco3)ccc12 | 14.4 | 57 |  | 
N[C@@H](Cc1c[nH]c2ccccc12)C(=O)O [TRYPTOPHAN] |  |  | 0 | IC50 [10]: > 30 µM; inhibition [12]: 1%
O=C(O)CCc1c(C(=O)O)[nH]c2cc(Cl)cc(Cl)c12 |  |  |  | Activity [4]: inactive; EC50 [13]: 1.11 µM; Ratio EC50 [14]: 2 to 6; Activity [5]: inactive; Activity [6]: inactive; Ratio EC50 [15]: 2 to 6; EC50 [16]: 0.705 µM; Activity (P2Y purinoceptor 2): inactive; Ki [17]: 2.45 µM; Activity [7]: inactive; Activity [8]: inactive
COc1ccc2c(c1)c(CC(=O)O)c(C)n2C(=O)c1ccc(Cl)cc1 [INDOMETHACIN] |  |  | 0 | IC50 [10]: 28.8 µM
O=C(O)CCc1c(C(=O)O)n(CCC(=O)O)c2cc(Cl)cc(Cl)c12 | 5.44 |  |  | 
O=C(O)CCc1c(C(=O)O)[nH]c2cc(Cl)ccc12 |  | 84 |  | 
CCCCCCCCOc1cc(Cl)c2c(CCC(=O)O)c(C(=O)O)[nH]c2c1 | 0.117 | 77 |  | 
CN(C)CCc1c[nH]c2ccc(Cn3cncn3)cc12 [RIZATRIPTAN] |  |  | 0 | IC50 [10]: > 30 µM; inhibition [12]: 27%
O=C(O)CCc1c(C(=O)O)[nH]c2c(Cl)ccc(Cl)c12 | > 30 |  | 1 | 

Structure (SMILES) | EC50 [1] [µM] | Emax [2] [%] | Activity [3] [%] | further results
O=C(O)CCc1c(C(=O)O)[nH]c2cc(-c3ccc(F)cc3)cc(Cl)c12 | 0.423 | 92 |  | 
Cn1c(C(=O)O)c(CCC(=O)O)c2c(Cl)cc(Cl)cc21 | > 30 |  | 16 | 
Cc1cc(C)c2c(CCC(=O)O)c(C(=O)O)[nH]c2c1 | 15.1 | 76 |  | 
O=C(O)CCc1c(C(=O)O)[nH]c2cc(-c3ccccc3)cc(-c3ccccc3)c12 | 4.09 | 84 |  | 
O=C(O)CCc1c(C(=O)O)[nH]c2ccccc12 | > 30 |  | 8 | 
O=C(O)CCc1c(C(=O)O)[nH]c2c(F)c(-c3ccc(F)cc3)ccc12 | > 100 |  |  | 
O=C(O)CCc1c(C(=O)O)[nH]c2ccc(F)cc12 | > 30 |  | 9 | 
O=C(O)CCc1c(C(=O)O)[nH]c2cc(-c3ccccc3)ccc12 |  | 83 |  | 
O=C(O)CCc1c(C(=O)O)[nH]c2c(F)c(Cl)ccc12 | 7.9 | 87 |  | 
O=C(O)CCc1c(C(=O)O)[nH]c2cc(F)cc(Br)c12 | 0.624 | 100 |  | 
O=C(O)CCc1c(C(=O)O)[nH]c2c(F)c(-c3ccccc3)ccc12 | 3.01 | 65 |  | 
O=C(O)CCc1c(C(=O)O)[nH]c2cc(-c3ccco3)ccc12 | 4.13 | 74 |  | 
O=C(O)CCc1c(C(=O)O)[nH]c2cc(Cl)c(Cl)cc12 | > 30 |  | 11 | 
O=C(O)CCc1c(C(=O)O)[nH]c2cc(F)ccc12 | ≥ 10 |  |  | 
O=C(O)CCc1c(C(=O)O)[nH]c2cc(Cl)cc(-c3ccc(F)cc3)c12 | 3.68 | 101 |  | 
O=C(O)CCc1c(C(=O)O)[nH]c2c(Cl)cc(Cl)c(Cl)c12 | > 30 |  | 16 | 
CCCCCOc1cc(Cl)cc2[nH]c(C(=O)O)c(CCC(=O)O)c12 | ≥ 10 |  |  | 
O=C(O)CCc1c[nH]c2cc(Cl)cc(Cl)c12 | 1.68 | 41 |  | 
O=C(O)CCc1c(C(=O)O)[nH]c2cc(F)cc(F)c12 |  | 72 |  | 
COc1ccc2[nH]c(C(=O)O)c(CCC(=O)O)c2c1 | > 30 |  | 5 | 
O=C(O)CCc1c(C(=O)O)[nH]c2cc(F)cc(I)c12 | 1.47 | 92 |  | 
O=C(O)Cc1c[nH]c2ccc(O)cc12 |  |  | 1 | IC50 [10]: > 30 µM; inhibition [12]: 7%
O=C(O)CCc1c(C(=O)O)[nH]c2c1ccc1ccccc12 | > 30 |  | 0 | 
O=C(O)/C=C/c1c(C(=O)O)[nH]c2cc(Cl)cc(Cl)c12 | > 30 |  | 22 | 
